Data reported in ChEMBL document CHEMBL5154945, “Discovery and Optimization of Pyrrolopyrimidine Derivatives as Selective Disruptors of the Perinucleolar Compartment, a Marker of Tumor Progression toward Metastasis” (J Med Chem, 2022).
Calls of active or inactive are those of the source. The rule behind the calls is not given here.

Tests used:
[1] = tested on: PC-3M; experiment: Anticancer activity in human PC-3M cells expressing PTB/GFP fusion protein assessed as perinucleolar compartment disassembly and measured after 24 hrs by Hoechst 33342 staining based microscopic method; assay type: functional, cell-based
Summary of the method: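 Imaged by high-content microscopy. Nuclei with PNC spots ≥3 and >0 scored positive. PNC prevalence % = PNC-positive nuclei/total nuclei ×100, normalized to DMSO (0% activity) and 0% PNC (−100%). IC50 from concentration-response.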

[2] = tested on: PC-3M; experiment: Antiproliferative activity against human PC-3M cells expressing PTB/GFP fusion protein assessed as cell growth inhibition at 0.1 to 10 uM and measured every four hrs for 130 hrs by IncuCyte zoom live cell analysis; assay type: functional, cell-based; conditions: dose 0.1-10 µM
Summary of the method: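 PC3M cells stably expressing GFP-PTB, grown in DMEM with 10% FBS and 1% penicillin/streptomycin, seeded at 1.25×10^4 cells/ml in 384-well plates and left overnight at 37 °C, 5% CO2. Compound added in DMEM to give 11 final concentrations from 10 nM to 20 μM. Brightfield images were taken every 4 h for about 130 h and scored as percent confluence.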

[3] = tested on: PC-3M; experiment: Antiproliferative activity against human PC-3M cells expressing PTB/GFP fusion protein assessed as disruption of RNA synthesis marker NOPP140 at 1 uM measured after 1 hr by DAPI staining based immunofluorescence microscopy; assay type: functional, cell-based
Summary of the method: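 50,000 PC3M cells on chamber slides were treated with 1 μM compound for 1 h at 37 °C, then fixed in 4% paraformaldehyde for 15 min, permeabilized with 0.3% Triton X-100 and blocked in 3% BSA. Primary antibodies were anti-RPA194 (1:200) and anti-NOPP140 (1:100), overnight at 4 °C, followed by secondary antibodies and DAPI mounting. Confocal images at 63×, three images of about 200 cells per group; counts of bright objects were normalized to DAPI-stained nuclei.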

[4] = Tmax in female BALB/c mouse at 25 mg/kg, ip and measured upto 48 hrs by LC-MS/MS analysis; assay type: ADME, organism-based; conditions: in vivo
Summary of the method: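 Fed female BALB/c mice, about 6–8 weeks old and 25–30 g, received a single IP dose of 5 or 25 mpk in NMP/PEG400/HP-β-CD aqueous vehicle (0.5 mg/mL for the 5 mpk dose). Three mice per time point were sampled up to 48 h by retro-orbital bleed under isoflurane into K2EDTA. Plasma was spun at 2000 g, 4 °C, frozen at -80 °C, and assayed by LC/MS/MS.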

[5] = AUC (0 to 48 hrs) in female BALB/c mouse at 5 mg/kg, ip at 48 hrs by LC-MS/MS analysis; assay type: ADME, organism-based; parameters: time 48 hrs, dose 5 mg/kg, route ip; conditions: in vivo
Summary of the method: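 Fed female BALB/c mice, about 6–8 weeks old and 25–30 g, received a single IP dose. The vehicle was 5-10% NMP + 20% PEG400 + 70-75% (25% HP-β-CD in water), with the drug at 2.5/0.5 mg/mL. Blood was taken by retro-orbital puncture under isoflurane into K2EDTA tubes, 3 mice per time point, over 48 h. Plasma was prepared at 2000 g, 5 min, 4 °C, and measured by LC/MS/MS.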

[6] = tested on: HL-60(TB); experiment: Anticancer activity against human HL-60(TB) cells assessed as cell growth inhibition; assay type: functional, cell-based; conditions: dose 1-100 µM, DDE = dose-dependent effect
[7] = tested on: RPMI-8226; experiment: Anticancer activity against human RPMI-8226 cells assessed as cell growth inhibition; assay type: functional, cell-based; conditions: dose 1-100 µM, DDE = dose-dependent effect
[8] = tested on: EKVX; experiment: Anticancer activity against human EKVX cells assessed as cell growth inhibition; assay type: functional, cell-based; conditions: dose 1-100 µM, DDE = dose-dependent effect
[9] = tested on: HOP-62; experiment: Anticancer activity against human HOP-62 cells assessed as cell growth inhibition; assay type: functional, cell-based; conditions: dose 1-100 µM, DDE = dose-dependent effect
[10] = tested on: NCI-H322M; experiment: Anticancer activity against human NCI-H322M cells assessed as cell growth inhibition; assay type: functional, cell-based; conditions: dose 1-100 µM, DDE = dose-dependent effect
[11] = tested on: SF-268; experiment: Anticancer activity against human SF-268 cells assessed as cell growth inhibition; assay type: functional, cell-based; conditions: dose 1-100 µM, DDE = dose-dependent effect
[12] = tested on: SNB-75; experiment: Anticancer activity against human SNB-75 cells assessed as cell growth inhibition; assay type: functional, cell-based; conditions: dose 1-100 µM, DDE = dose-dependent effect
[13] = tested on: Malme-3M; experiment: Anticancer activity against human Malme-3M cells assessed as cell growth inhibition; assay type: functional, cell-based; conditions: dose 1-100 µM, DDE = dose-dependent effect
[14] = tested on: SK-MEL-5; experiment: Anticancer activity against human SK-MEL-5 cells assessed as cell growth inhibition; assay type: functional, cell-based; conditions: dose 1-100 µM, DDE = dose-dependent effect
[15] = tested on: OVCAR-5; experiment: Anticancer activity against human OVCAR-5 cells assessed as cell growth inhibition; assay type: functional, cell-based; conditions: dose 1-100 µM, DDE = dose-dependent effect
[16] = tested on: OVCAR-8; experiment: Anticancer activity against human OVCAR-8 cells assessed as cell growth inhibition; assay type: functional, cell-based; conditions: dose 1-100 µM, DDE = dose-dependent effect
[17] = tested on: NCI/ADR-RES; experiment: Anticancer activity against human NCI/ADR-RES cells assessed as cell growth inhibition; assay type: functional, cell-based; conditions: dose 1-100 µM, DDE = dose-dependent effect
[18] = tested on: SK-OV-3; experiment: Anticancer activity against human SK-OV-3 cells assessed as cell growth inhibition; assay type: functional, cell-based; conditions: dose 1-100 µM, DDE = dose-dependent effect
[19] = tested on: ACHN; experiment: Anticancer activity against human ACHN cells assessed as cell growth inhibition; assay type: functional, cell-based; conditions: dose 1-100 µM, DDE = dose-dependent effect
[20] = tested on: DU-145; experiment: Anticancer activity against human DU-145 cells assessed as cell growth inhibition; assay type: functional, cell-based; conditions: dose 1-100 µM, DDE = dose-dependent effect
[21] = tested on: MDA-MB-231; experiment: Anticancer activity against human MDA-MB-231 cells assessed as cell growth inhibition; assay type: functional, cell-based; conditions: dose 1-100 µM, DDE = dose-dependent effect
[22] = tested on: Hs-578T; experiment: Anticancer activity against human Hs-578T cells assessed as cell growth inhibition; assay type: functional, cell-based; conditions: dose 1-100 µM, DDE = dose-dependent effect
[23] = biological target: 5-hydroxytryptamine receptor 1E (Homo sapiens) (UniProt P28566); experiment: Binding affinity to 5-HT1E receptor (unknown origin) at 10000 nM by radioligand displacement assay relative to control
Chain of 5-hydroxytryptamine receptor 1E (Homo sapiens) (P28566 whole entry): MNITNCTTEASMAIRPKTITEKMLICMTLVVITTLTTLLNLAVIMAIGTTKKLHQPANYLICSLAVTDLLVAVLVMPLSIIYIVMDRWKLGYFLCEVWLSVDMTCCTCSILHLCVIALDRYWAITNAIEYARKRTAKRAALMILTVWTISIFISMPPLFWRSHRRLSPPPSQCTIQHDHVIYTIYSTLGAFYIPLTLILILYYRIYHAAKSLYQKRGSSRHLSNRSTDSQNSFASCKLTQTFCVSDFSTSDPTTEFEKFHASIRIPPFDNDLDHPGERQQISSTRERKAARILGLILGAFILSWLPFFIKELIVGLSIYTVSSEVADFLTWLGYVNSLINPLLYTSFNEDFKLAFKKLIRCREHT

[24] = biological target: 5-hydroxytryptamine receptor 2A (Homo sapiens) (UniProt P28223); experiment: Binding affinity to 5-HT2A receptor (unknown origin) at 10000 nM by radioligand displacement assay relative to control
Chain of 5-hydroxytryptamine receptor 2A (Homo sapiens) (P28223 whole entry): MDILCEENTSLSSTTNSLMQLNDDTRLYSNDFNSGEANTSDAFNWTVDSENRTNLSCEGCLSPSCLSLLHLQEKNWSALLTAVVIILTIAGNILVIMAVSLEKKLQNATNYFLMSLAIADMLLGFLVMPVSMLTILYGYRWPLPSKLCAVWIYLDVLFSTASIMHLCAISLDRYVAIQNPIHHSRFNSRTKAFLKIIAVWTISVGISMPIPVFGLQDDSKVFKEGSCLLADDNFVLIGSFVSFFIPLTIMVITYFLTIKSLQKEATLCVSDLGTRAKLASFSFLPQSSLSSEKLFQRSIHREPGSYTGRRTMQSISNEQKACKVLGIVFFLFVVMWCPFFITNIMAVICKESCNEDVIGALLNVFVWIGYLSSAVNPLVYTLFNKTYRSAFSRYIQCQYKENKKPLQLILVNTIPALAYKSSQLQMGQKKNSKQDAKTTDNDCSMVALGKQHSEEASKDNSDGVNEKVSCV

[25] = biological target: 5-hydroxytryptamine receptor 2C (Homo sapiens) (UniProt P28335); experiment: Binding affinity to 5-HT2C receptor (unknown origin) at 10000 nM by radioligand displacement assay relative to control
Chain of 5-hydroxytryptamine receptor 2C (Homo sapiens) (P28335 whole entry): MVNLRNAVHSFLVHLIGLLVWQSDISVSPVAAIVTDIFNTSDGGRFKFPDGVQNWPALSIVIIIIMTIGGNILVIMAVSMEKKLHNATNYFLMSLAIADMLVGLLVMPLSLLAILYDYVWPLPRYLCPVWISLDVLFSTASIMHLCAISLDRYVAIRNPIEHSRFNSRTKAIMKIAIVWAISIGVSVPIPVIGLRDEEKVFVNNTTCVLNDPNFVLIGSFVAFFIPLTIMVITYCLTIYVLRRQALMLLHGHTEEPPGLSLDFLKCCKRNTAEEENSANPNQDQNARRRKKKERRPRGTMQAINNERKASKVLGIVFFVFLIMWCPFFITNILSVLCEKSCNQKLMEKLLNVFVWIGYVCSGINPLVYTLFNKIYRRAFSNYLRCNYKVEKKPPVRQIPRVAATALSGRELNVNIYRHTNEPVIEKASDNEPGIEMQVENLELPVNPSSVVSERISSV

[26] = biological target: Alpha-1B adrenergic receptor (Homo sapiens) (UniProt P35368); experiment: Binding affinity to alpha1B receptor (unknown origin) at 10000 nM by radioligand displacement assay relative to control
Chain of Alpha-1B adrenergic receptor (Homo sapiens) (P35368 whole entry): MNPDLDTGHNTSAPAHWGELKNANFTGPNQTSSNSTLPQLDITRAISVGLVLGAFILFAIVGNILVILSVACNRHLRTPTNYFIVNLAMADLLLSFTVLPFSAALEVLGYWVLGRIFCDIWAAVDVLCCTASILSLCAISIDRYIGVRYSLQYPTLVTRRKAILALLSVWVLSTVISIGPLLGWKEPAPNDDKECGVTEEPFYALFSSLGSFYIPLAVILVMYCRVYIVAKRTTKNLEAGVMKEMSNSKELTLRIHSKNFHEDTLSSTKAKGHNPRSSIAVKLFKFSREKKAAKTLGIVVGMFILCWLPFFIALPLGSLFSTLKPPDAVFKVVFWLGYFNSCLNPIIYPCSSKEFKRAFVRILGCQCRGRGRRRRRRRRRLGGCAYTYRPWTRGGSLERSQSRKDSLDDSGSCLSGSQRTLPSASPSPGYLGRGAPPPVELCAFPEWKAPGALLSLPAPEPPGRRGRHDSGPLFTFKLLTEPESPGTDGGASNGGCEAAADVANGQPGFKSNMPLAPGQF

[27] = biological target: Beta-3 adrenergic receptor (Homo sapiens) (UniProt P13945); experiment: Binding affinity to beta3 receptor (unknown origin) at 10000 nM by radioligand displacement assay relative to control
Chain of Beta-3 adrenergic receptor (Homo sapiens) (P13945 whole entry, looked up): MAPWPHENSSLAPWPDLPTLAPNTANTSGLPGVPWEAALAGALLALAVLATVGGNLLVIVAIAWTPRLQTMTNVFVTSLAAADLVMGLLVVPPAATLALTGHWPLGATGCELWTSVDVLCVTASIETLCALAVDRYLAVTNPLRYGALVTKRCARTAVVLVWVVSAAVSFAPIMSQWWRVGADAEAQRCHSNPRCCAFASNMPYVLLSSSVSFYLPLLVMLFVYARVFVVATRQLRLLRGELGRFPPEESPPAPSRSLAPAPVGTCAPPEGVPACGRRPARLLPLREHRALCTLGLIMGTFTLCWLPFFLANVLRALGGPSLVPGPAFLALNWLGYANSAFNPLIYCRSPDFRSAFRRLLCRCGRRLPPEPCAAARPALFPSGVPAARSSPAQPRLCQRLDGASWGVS

[28] = biological target: D(2) dopamine receptor (Homo sapiens) (UniProt P14416); experiment: Binding affinity to D2 receptor (unknown origin) at 10000 nM by radioligand displacement assay relative to control
Chain of D(2) dopamine receptor (Homo sapiens) (P14416 whole entry): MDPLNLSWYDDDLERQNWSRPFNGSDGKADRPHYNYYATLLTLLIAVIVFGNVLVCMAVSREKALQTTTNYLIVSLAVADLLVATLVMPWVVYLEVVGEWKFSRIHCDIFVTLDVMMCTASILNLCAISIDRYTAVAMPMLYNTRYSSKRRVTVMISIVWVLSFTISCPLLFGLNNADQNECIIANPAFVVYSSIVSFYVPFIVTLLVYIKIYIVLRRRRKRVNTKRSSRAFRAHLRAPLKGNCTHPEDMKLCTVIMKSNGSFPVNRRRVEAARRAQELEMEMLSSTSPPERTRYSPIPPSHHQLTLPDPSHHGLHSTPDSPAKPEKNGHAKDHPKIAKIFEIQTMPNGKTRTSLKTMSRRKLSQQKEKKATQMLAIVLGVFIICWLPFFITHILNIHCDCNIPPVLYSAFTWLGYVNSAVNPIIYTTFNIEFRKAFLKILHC

[29] = biological target: D(1B) dopamine receptor (Homo sapiens) (UniProt P21918); experiment: Binding affinity to D5 receptor (unknown origin) at 10000 nM by radioligand displacement assay relative to control
Chain of D(1B) dopamine receptor (Homo sapiens) (P21918 whole entry): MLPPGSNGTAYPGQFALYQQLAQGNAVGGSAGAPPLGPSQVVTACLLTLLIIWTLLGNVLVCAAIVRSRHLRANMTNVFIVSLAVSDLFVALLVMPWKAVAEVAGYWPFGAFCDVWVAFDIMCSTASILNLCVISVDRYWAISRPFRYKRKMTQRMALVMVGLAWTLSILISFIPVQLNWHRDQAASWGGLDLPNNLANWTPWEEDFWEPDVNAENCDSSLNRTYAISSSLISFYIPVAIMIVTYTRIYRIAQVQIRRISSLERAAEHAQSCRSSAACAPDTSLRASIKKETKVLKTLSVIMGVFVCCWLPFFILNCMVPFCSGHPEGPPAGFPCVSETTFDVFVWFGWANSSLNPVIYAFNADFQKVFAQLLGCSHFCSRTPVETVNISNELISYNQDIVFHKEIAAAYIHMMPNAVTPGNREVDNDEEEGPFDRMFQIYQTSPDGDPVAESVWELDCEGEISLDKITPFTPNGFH

[30] = biological target: Histamine H2 receptor (Homo sapiens) (UniProt P25021); experiment: Binding affinity to H2 receptor (unknown origin) at 10000 nM by radioligand displacement assay relative to control
Chain of Histamine H2 receptor (Homo sapiens) (P25021 whole entry): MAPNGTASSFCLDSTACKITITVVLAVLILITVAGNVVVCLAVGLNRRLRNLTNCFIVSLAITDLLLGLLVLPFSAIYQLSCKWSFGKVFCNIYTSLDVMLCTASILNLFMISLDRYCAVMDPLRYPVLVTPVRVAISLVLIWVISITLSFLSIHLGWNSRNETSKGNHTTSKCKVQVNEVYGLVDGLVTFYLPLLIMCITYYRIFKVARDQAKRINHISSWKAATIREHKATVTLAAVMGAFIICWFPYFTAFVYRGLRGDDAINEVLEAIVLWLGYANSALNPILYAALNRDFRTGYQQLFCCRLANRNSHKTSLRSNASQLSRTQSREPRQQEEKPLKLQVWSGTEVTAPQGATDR

[31] = biological target: Mu-type opioid receptor (Homo sapiens) (UniProt P35372); experiment: Binding affinity to MOR receptor (unknown origin) at 10000 nM by radioligand displacement assay relative to control
Chain of Mu-type opioid receptor (Homo sapiens) (P35372 whole entry): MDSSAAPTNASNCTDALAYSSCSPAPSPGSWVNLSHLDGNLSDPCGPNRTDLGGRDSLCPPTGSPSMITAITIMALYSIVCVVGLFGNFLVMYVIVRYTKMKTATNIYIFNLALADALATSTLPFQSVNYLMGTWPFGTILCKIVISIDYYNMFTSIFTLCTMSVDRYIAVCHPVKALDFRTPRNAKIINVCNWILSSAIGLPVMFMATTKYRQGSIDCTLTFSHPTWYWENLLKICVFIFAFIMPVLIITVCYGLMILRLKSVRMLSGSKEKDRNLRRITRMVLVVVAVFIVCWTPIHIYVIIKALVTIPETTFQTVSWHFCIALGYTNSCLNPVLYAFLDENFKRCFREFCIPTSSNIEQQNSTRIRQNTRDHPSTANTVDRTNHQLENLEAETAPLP

[32] = mouse, in vivo, ip, 50 mg/kg, 0.5 h

Which IC50 ([1]; read-out: IC50) does the source give for N=c1c2c(-c3ccccc3)c(-c3ccccc3)n(Cc3ccccc3)c2ncn1[C@H]1CC[C@H](O)CC1 [ML-246] here?
Its IC50 is 200 nM.

And the IC50 ([1]; read-out: pIC50 (converted))?
Its IC50 is 178 nM.

What about the Activity [2] of the same compound?
The Activity was “Active”.

What about the Activity [3] of the same compound?
The Activity was “Active”.

And the Tmax [4]?
Its Tmax is 30 min.

What about the AUC [5] of the same compound?
The AUC was 6.08 µM·h.

What about the Activity [6] of the same compound?
Its Activity is “Dde”.

And the Activity [7]?
The Activity was “Dde”.

What about the Activity [8] of the same compound?
The Activity was “Dde”.

And the Activity [9]?
Its Activity is “Dde”.

And the Activity [10]?
The Activity was “Dde”.

And the Activity [11]?
The Activity was “Dde”.

And the Activity [12]?
Its Activity is “Dde”.

And the Activity [13]?
The Activity was “Dde”.

What about the Activity [14] of the same compound?
The Activity was “Dde”.

And the Activity [15]?
The Activity was “Dde”.

What about the Activity [16] of the same compound?
The Activity was “Dde”.

What about the Activity [17] of the same compound?
The Activity was “Dde”.

And the Activity [18]?
The Activity was “Dde”.

And the Activity [19]?
The Activity was “Dde”.

What about the Activity [20] of the same compound?
The Activity was “Dde”.

And the Activity [21]?
The Activity was “Dde”.

What about the Activity [22] of the same compound?
Its Activity is “Dde”.

What about the Activity [23] of the same compound?
The Activity was < 50%.

And the Activity [24]?
The Activity was < 50%.

What about the Activity [25] of the same compound?
The Activity was < 50%.

And the Activity [26]?
The Activity was < 50%.

What about the Activity [27] of the same compound?
The Activity was < 50%.

And the Activity [28]?
Its Activity is < 50%.

What about the Activity [29] of the same compound?
The Activity was < 50%.

And the Activity [30]?
The Activity was < 50%.

What about the Activity [31] of the same compound?
Its Activity is < 50%.

And the Cmax [32]?
Its Cmax is 20.3 µM.
